Measurements from ChEMBL document CHEMBL4024792, “(N-Hydroxycarbonylbenylamino)quinolines as Selective Histone Deacetylase 6 Inhibitors Suppress Growth of Multiple Myeloma in Vitro and in Vivo” (J Med Chem, 2018).
Blank lines part the entries; values can stand above or below the molecule they belong to. Activity calls are given as the source filed them. The calls are words filed in the database; no cut-off is given here.

Legend:
[1] = target: T1, Protein deacetylase HDAC6 (Homo sapiens, UniProt Q9UBN7); experiment: Inhibition of full length recombinant human N-terminal GST-tagged HDAC6 expressed in baculovirus infected insect cells using RHK-K(Ac)-AMC as substrate after 90 mins by fluorescence assay
T1 sequence (Q9UBN7 whole entry): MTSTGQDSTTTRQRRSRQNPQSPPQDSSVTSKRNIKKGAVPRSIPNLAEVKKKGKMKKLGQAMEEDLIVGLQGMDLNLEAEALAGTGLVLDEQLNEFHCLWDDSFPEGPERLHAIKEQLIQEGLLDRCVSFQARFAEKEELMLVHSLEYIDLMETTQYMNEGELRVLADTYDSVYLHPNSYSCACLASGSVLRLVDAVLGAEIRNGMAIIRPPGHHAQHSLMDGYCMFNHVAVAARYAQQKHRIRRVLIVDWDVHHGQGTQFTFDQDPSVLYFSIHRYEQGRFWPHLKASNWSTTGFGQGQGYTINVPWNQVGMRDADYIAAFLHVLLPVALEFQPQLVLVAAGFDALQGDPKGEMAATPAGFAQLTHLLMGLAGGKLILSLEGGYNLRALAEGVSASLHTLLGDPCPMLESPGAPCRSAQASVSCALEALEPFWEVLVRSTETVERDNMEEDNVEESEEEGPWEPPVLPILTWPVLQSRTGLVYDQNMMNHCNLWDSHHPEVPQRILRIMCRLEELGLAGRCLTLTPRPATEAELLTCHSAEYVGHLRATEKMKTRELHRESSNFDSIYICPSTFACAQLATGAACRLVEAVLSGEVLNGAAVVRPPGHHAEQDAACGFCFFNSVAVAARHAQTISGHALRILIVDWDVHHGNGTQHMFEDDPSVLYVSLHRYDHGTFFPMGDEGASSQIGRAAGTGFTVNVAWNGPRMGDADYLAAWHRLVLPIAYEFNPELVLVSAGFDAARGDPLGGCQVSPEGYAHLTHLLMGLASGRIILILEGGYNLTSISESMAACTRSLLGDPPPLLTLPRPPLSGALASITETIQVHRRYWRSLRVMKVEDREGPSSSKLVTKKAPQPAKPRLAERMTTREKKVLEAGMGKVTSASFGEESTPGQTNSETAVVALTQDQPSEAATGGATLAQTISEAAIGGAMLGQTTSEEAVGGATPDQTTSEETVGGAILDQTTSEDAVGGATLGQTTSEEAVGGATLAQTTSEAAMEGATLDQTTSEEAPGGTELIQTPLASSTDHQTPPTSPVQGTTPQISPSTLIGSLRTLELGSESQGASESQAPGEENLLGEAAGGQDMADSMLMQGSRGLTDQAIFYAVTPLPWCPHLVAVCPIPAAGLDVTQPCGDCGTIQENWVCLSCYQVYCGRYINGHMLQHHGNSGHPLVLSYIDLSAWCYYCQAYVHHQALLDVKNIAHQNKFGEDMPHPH

RPMI-8226 [2] = experiment: Antiproliferative activity against human RPMI8226 cells after 48 hrs by SRB assay; format: functional; conditions: RPMI-8226, 48 h
Summary of the method: (§1)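 Cells were exposed to test compounds at the indicated concentrations for 48 h. They were then fixed with 10% trichloroacetic acid, stained 30 min with 0.4% SRB in 1% AcOH, and washed with 1% AcOH. Bound dye was solubilized in 10 mM Tris base and OD read at 510 nm. Lines cultured in RPMI 1640 with 20% FBS and penicillin/streptomycin, 37°C, 5% CO2.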

U-266 [3] = experiment: Antiproliferative activity against human U266 cells after 48 hrs by SRB assay; format: functional; conditions: U-266, 48 h; summary of the method: as §1
NCI-H929 [4] = experiment: Antiproliferative activity against human NCI-H929 cells after 48 hrs by SRB assay; format: functional; conditions: NCI-H929, 48 h; summary of the method: as §1
[5] = Antiproliferative activity against human HS5 cells after 48 hrs by SRB assay; format: cell-based; summary of the method: as §1
[6] = Apparent permeability from apical to basolateral side in human Caco2 cells at 10 uM after 2 hrs by LC-MS/MS analysis; format: ADME, cell-based; conditions: Caco-2
Summary of the method: (§2)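 Caco-2 cells seeded at 8.4 × 10^4 cells/cm2 on polycarbonate inserts for 21 days. For A→B, donor was apical (HBSS/MES pH 6.5, 10 µM compound) and receiver basolateral (HBSS/HEPES pH 7.4). For B→A, donor was basolateral (HBSS/HEPES pH 7.4, 10 µM) and receiver apical (HBSS/MES pH 6.5). Incubated at 37 °C for 2 h. Receiver sampled at 30, 60, 90 and 120 min, donor at 0 and 120 min.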

[7] = Apparent permeability from basolateral to apical side in human Caco2 cells at 10 uM after 2 hrs by LC-MS/MS analysis; format: ADME, cell-based; conditions: Caco-2; summary of the method: as §2
[8] = Apparent permeability from apical to basolateral side in human Caco2 cells assessed as drug recovery at 10 uM after 2 hrs by LC-MS/MS analysis; format: ADME, cell-based; conditions: Caco-2, read-out: Drug recovery; summary of the method: as §2
[9] = Apparent permeability from basolateral to apical side in human Caco2 cells assessed as drug recovery at 10 uM after 2 hrs by LC-MS/MS analysis; format: ADME, cell-based; conditions: Caco-2, read-out: Drug recovery; summary of the method: as §2
[10] = Efflux ratio of apparent permeability from in human Caco2 cells at 10 uM after 2 hrs by LC-MS/MS analysis; format: ADME, cell-based; conditions: Caco-2; summary of the method: as §2
RPMI-8226 [11] = experiment: Cell cycle arrest in human RPMI8226 cells assessed as accumulation at sub-G1 phase at 2.5 nM after 24 hrs by propidium iodide staining based flow cytometry (reference value: 12.25%); format: functional
RPMI-8226 [12] = experiment: Cell cycle arrest in human RPMI8226 cells assessed as accumulation at G0/G1 phase at 2.5 nM after 24 hrs by propidium iodide staining based flow cytometry (reference value: 44.67%); format: functional
RPMI-8226 [13] = experiment: Cell cycle arrest in human RPMI8226 cells assessed as accumulation at S phase at 2.5 nM after 24 hrs by propidium iodide staining based flow cytometry (reference value: 19.53%); format: functional
RPMI-8226 [14] = experiment: Cell cycle arrest in human RPMI8226 cells assessed as accumulation at G2/M phase at 2.5 nM after 24 hrs by propidium iodide staining based flow cytometry (reference value: 23.94%); format: functional
U-266 [15] = experiment: Cell cycle arrest in human U266 cells assessed as accumulation at G0/G1 phase at 2.5 nM after 24 hrs by propidium iodide staining based flow cytometry (reference value: 40.29%); format: functional
U-266 [16] = experiment: Cell cycle arrest in human U266 cells assessed as accumulation at S phase at 2.5 nM after 24 hrs by propidium iodide staining based flow cytometry (reference value: 14.05%); format: functional
U-266 [17] = experiment: Cell cycle arrest in human U266 cells assessed as accumulation at G2/M phase at 2.5 nM after 24 hrs by propidium iodide staining based flow cytometry (reference value: 35.13%); format: functional
NCI-H929 [18] = experiment: Cell cycle arrest in human NCI-H929 cells assessed as accumulation at sub-G1 phase at 2.5 nM after 24 hrs by propidium iodide staining based flow cytometry (reference value: 5.59%); format: functional
NCI-H929 [19] = experiment: Cell cycle arrest in human NCI-H929 cells assessed as accumulation at G0/G1 phase at 2.5 nM after 24 hrs by propidium iodide staining based flow cytometry (reference value: 49.39%); format: functional
NCI-H929 [20] = experiment: Cell cycle arrest in human NCI-H929 cells assessed as accumulation at S phase at 2.5 nM after 24 hrs by propidium iodide staining based flow cytometry (reference value: 13.5%); format: functional
NCI-H929 [21] = experiment: Cell cycle arrest in human NCI-H929 cells assessed as accumulation at G2/M phase at 2.5 nM after 24 hrs by propidium iodide staining based flow cytometry (reference value: 31.63%); format: functional
RPMI-8226 [22] = experiment: Induction of apoptosis in human RPMI8226 cells at 2.5 nM after 24 hrs by Annexin V/propidium iodide staining based flow cytometry; format: functional, cell-based
U-266 [23] = experiment: Induction of apoptosis in human U266 cells at 2.5 nM after 24 hrs by Annexin V/propidium iodide staining based flow cytometry; format: functional, cell-based
NCI-H929 [24] = experiment: Induction of apoptosis in human NCI-H929 cells at 2.5 nM after 24 hrs by Annexin V/propidium iodide staining based flow cytometry; format: functional, cell-based
RPMI-8226 [25] = experiment: Antitumor activity against human RPMI8226 cells xenografted in nude mouse assessed as tumor growth inhibition at 1 mg/kg, iv or ip administered once in week for 35 days relative to control; format: functional; conditions: RPMI-8226, 840 h, read-out: TGI
Summary of the method: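 RPMI 8226 cells (1 × 10^7) implanted s.c. in eight-week-old male nude mice. At mean tumor volume 200 mm3, mice randomized into four groups (n = 8). Caliper measurement every 3–4 days, volume L×W²/2. %TGI computed from treated versus control volume changes relative to time 0.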

Mus musculus = experiment: Toxicity in nude mouse xenografted with human RPMI8226 cells assessed as death at 1 mg/kg, iv or ip administered once in week for 35 days; format: organism-based; conditions: in vivo, 840 h
Summary of the method: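 Male nude mice, eight weeks old, received 1 × 10^7 RPMI 8226 cells subcutaneously. At a mean tumour volume of 200 mm3 they were randomised into four groups (n = 8). Dosing was 1 mg/kg i.v./i.p. once weekly, with vehicle 0.5% EtOH/0.5% Cremophor in 5% dextran. Treatment-related deaths were recorded, and caliper measurements were taken every 3–4 days.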

IC50 [1]: 129 nM
Compound: O=C(NO)c1ccc(Nc2cccc3cccnc23)cc1

IC50 [1]: 525 nM
Compound: O=C(NO)c1ccc(C(=O)Nc2cccc3ncccc23)cc1

IC50 [1]: 2.33 nM
Compound: O=C(NO)c1ccc(CNc2cccc3cnccc23)cc1

IC50 [1]: 3.25 nM
Compound: O=C(NO)c1ccc(CNc2ccc3cccnc3c2)cc1

IC50 [1]: 9.48 nM
Compound: O=C(NO)c1ccc(CSc2cccc3cccnc23)cc1

IC50 [1]: 2.31 nM
Compound: O=C(NO)c1ccc(CNc2cncc3ccccc23)cc1

IC50 [1]: 25.3 nM
Compound: O=C(NO)c1ccc(CNc2cccc3c2CCCC3)cc1

GI50 (RPMI-8226 [2]): 6400 nM
GI50 (NCI-H929 [4]): > 100000 nM
Compound: O=C(CCCCCCNC(=O)c1cnc(N(c2ccccc2)c2ccccc2)nc1)NO [RICOLINOSTAT]
GI50 (U-266 [3]): > 100000 nM
GI50 at 48 h [5]: > 100000 nM

IC50 [1]: 41.7 nM
Compound: O=C(/C=C/c1ccc(CNc2cccc3cccnc23)cc1)NO

IC50 [1]: 25.3 nM
Compound: O=C(/C=C/c1ccc(CNc2cccc3ncccc23)cc1)NO

Papp A→B at 2 h, 10 µM [6]: 1.16 ×10⁻⁶ cm/s
Papp B→A at 2 h, 10 µM [7]: 7.52 ×10⁻⁶ cm/s
recovery at 2 h, 10 µM [8]: 89.8%
recovery at 2 h, 10 µM [9]: 93.9%
efflux ratio at 2 h, 10 µM [10]: 6.5
Compound: COC(=O)c1ccccc1-c1c2ccc(=N)cc-2oc2cc(N)ccc12.Cl [RHODAMINE123]

Compound: CC(C)C[C@H](NC(=O)[C@H](Cc1ccccc1)NC(=O)c1cnccn1)B(O)O [BORTEZOMIB]
Activity (RPMI-8226 [11]): 10.55%
Activity (RPMI-8226 [12]): 42.97%
Activity (RPMI-8226 [13]): 15.19%
Activity (RPMI-8226 [14]): 31.53%
Activity (U-266 [15]): 32.66%
Activity (U-266 [16]): 7.8%
Activity (U-266 [17]): 32.22%
Activity (NCI-H929 [18]): 42.44%
Activity (NCI-H929 [19]): 29.87%
Activity (NCI-H929 [20]): 11.59%
Activity (NCI-H929 [21]): 16.32%
Activity (RPMI-8226 [22]): Active
Activity (U-266 [23]): Active
Activity (NCI-H929 [24]): Active
inhibition in vivo at 1 mg/kg (RPMI-8226 [25]): 70.1%
Activity (Mus musculus): Toxic

IC50 [1]: 4.78 nM
Compound: O=C(NO)c1ccc(CNc2ccc3ncccc3c2)cc1

IC50 [1]: 1130 nM
Compound: O=C(NO)c1cccc(CNc2cccc3cccnc23)c1

IC50 [1]: 11.4 nM
Compound: Cc1ccc2cccc(NCc3ccc(C(=O)NO)cc3)c2n1

IC50 [1]: 265 nM
Compound: O=C(NO)c1ccc(C(=O)Nc2cccc3cccnc23)cc1

IC50 [1]: 19.6 nM
Compound: O=C(NO)c1ccc(CNc2cccc3c2CCC3)cc1

IC50 [1]: 403 nM
Compound: O=C(NO)c1ccc(CNc2cnc3ccccc3c2)cc1

IC50 [1]: 4.24 nM
Compound: O=C(NO)c1ccc(CNc2ccc3ccccc3n2)cc1

IC50 [1]: 7.4 nM
Compound: O=C(NO)c1ccc(NCc2cccc3cccnc23)cc1

IC50 [1]: 41.7 nM
Compound: O=C(NO)c1ccc(CCc2cccc3cccnc23)cc1

IC50 [1]: 2.83 nM
Compound: O=C(NO)c1ccc(COc2cccc3cccnc23)cc1

IC50 [1]: 21.5 nM
Compound: O=C(NO)c1ccc(CNc2ccnc3ccccc23)cc1

IC50 [1]: 3.56 nM
Compound: O=C(NO)c1ccc(CNc2cccc3cn[nH]c23)cc1

IC50 [1]: 5.89 nM
Compound: O=C(NO)c1ccc(CNc2cccc3nccnc23)cc1

IC50 [1]: 3.35 nM
Compound: O=C(NO)c1ccc(CNc2cccc3ccncc23)cc1
